# Active and inactive are the calls of the source. The rule behind the calls is not given here.
# Columns and labels:
# [1] = biological target: Protein cereblon/Signal transducer and activator of transcription 2 (Homo sapiens) (UniProt Q96SW2+P52630); experiment: Protac activity at CRBN/STAT2 in human SUDHL1 cells assessed as degradation of STAT2 at 0.01 to 10 uM incubated for 18 hrs by Western blot analysis; assay type: cell-based
# Procedure, shortened: (§1)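 SU-DHL-1 cells treated 18 h with test compound at 0.01–10 μM, or control compounds at 10 μM. Lysates separated by SDS–PAGE, transferred to PVDF, blocked 1 h in 5% blocker/TBST, probed for each STAT protein, and detected by chemiluminescence.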
# Homo sapiens [2] = organism: Homo sapiens; experiment: Selectivity index, ratio of protac activity at CRBN/STAT2 in human SUDHL1 cells to protac activity at CRBN/STAT3 in human SUDHL1 cells; assay type: cell-based
# Procedure, shortened: (§2)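 SU-DHL-1 cells treated 18 h with compound at 0.01–10 μM, or controls at 10 μM. Immunoblotting used SDS–PAGE, PVDF transfer, 1 h block in 5% blocker/TBST, primary and secondary antibodies and chemiluminescence. Levels of other STAT family members compared with STAT3 to express degradation selectivity.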
# Homo sapiens [3] = organism: Homo sapiens; experiment: Selectivity index, ratio of protac activity at CRBN/STAT5A in human SUDHL1 cells to protac activity at CRBN/STAT3 in human SUDHL1 cells; assay type: cell-based; procedure, shortened: as §2
# [4] = biological target: Protein cereblon/Signal transducer and activator of transcription 1-alpha/beta (Homo sapiens) (UniProt P42224+Q96SW2); experiment: Protac activity at CRBN/STAT1 in human MOLM16 cells assessed as degradation of STAT1 at 0.01 to 10 uM incubated for 4 hrs by Western blot analysis; assay type: cell-based
# Procedure, shortened: (§3)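 Molm-16 cells treated 4 h with test compound at 0.01–10 μM, or control compounds at 10 μM. Lysates separated by SDS–PAGE, transferred to PVDF, blocked 1 h in 5% blocker/TBST, probed for each STAT protein, and detected by chemiluminescence.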
# [5] = biological target: T1, Signal transducer and activator of transcription 4 (Homo sapiens, UniProt Q14765); experiment: Binding affinity to recombinant human His/SUMO-tagged STAT4 (133 to 705 residues) expressed in Escherichia coli Rosetta (DE3) incubated for 1 hr by fluorescence polarization assay
# T1 sequence (Q14765 whole entry): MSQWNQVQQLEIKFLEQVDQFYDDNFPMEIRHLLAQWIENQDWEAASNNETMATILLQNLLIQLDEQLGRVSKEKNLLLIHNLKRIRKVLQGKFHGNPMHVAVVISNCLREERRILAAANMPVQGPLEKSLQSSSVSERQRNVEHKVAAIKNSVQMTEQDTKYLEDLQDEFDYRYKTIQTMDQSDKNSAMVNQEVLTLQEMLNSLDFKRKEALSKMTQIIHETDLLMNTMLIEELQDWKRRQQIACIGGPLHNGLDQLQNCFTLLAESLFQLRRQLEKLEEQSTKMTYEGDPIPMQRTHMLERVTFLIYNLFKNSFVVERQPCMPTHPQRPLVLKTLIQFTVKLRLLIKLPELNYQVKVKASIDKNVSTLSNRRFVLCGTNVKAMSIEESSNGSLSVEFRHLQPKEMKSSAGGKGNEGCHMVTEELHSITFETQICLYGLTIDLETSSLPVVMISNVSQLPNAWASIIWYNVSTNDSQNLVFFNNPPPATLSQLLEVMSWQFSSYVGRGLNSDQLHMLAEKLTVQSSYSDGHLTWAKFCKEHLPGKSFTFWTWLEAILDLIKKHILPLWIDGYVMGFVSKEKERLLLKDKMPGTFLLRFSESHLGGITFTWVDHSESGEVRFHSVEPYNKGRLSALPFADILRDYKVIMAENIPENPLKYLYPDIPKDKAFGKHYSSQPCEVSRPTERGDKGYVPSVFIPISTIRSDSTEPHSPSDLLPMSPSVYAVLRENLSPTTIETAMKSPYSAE
# Homo sapiens [6] = organism: Homo sapiens; experiment: Selectivity index, ratio of protac activity at CRBN/STAT6 in human SUDHL1 cells to protac activity at CRBN/STAT3 in human SUDHL1 cells; assay type: cell-based; procedure, shortened: as §2
# [7] = biological target: T2, Signal transducer and activator of transcription 1-alpha/beta (Homo sapiens, UniProt P42224); experiment: Binding affinity to recombinant human His/SUMO-tagged STAT1 (132 to 713 residues) expressed in Escherichia coli Rosetta (DE3) incubated for 1 hr by fluorescence polarization assay
# T2 sequence (P42224 whole entry): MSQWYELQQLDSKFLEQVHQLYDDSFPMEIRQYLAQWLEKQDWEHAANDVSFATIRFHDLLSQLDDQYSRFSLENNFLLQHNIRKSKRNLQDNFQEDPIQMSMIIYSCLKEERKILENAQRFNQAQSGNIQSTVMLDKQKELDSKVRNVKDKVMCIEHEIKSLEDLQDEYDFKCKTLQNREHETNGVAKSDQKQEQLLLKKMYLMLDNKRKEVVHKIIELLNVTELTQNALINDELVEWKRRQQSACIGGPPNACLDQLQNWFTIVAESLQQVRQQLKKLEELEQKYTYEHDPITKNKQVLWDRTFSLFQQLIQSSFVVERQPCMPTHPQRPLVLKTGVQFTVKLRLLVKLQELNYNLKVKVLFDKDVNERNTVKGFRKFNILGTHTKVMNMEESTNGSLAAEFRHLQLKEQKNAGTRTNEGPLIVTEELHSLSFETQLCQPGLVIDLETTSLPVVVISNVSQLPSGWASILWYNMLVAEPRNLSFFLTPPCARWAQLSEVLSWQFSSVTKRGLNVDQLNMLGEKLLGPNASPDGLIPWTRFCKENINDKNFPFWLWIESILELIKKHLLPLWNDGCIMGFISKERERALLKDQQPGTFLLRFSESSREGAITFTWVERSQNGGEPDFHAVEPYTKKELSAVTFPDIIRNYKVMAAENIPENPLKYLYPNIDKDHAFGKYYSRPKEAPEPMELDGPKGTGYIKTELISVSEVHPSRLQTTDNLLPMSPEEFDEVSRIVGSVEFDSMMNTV
# Homo sapiens [8] = organism: Homo sapiens; experiment: Selectivity index, ratio of protac activity at CRBN/STAT5B in human SUDHL1 cells to protac activity at CRBN/STAT3 in human SUDHL1 cells; assay type: cell-based; procedure, shortened: as §2
# [9] = biological target: Protein cereblon/Signal transducer and activator of transcription 5A (Homo sapiens) (UniProt P42229+Q96SW2); experiment: Protac activity at CRBN/STAT5A in human MOLM16 cells assessed as degradation of STAT5A at 0.01 to 10 uM incubated for 4 hrs by Western blot analysis; assay type: cell-based; procedure, shortened: as §3
# Homo sapiens [10] = organism: Homo sapiens; experiment: Selectivity index, ratio of protac activity at CRBN/STAT4 in human SUDHL1 cells to protac activity at CRBN/STAT3 in human SUDHL1 cells; assay type: cell-based; procedure, shortened: as §2
# [11] = biological target: Protein cereblon/Signal transducer and activator of transcription 6 (Homo sapiens) (UniProt P42226+Q96SW2); experiment: Protac activity at CRBN/STAT6 in human SUDHL1 cells assessed as degradation of STAT6 at 0.01 to 10 uM incubated for 18 hrs by Western blot analysis; assay type: cell-based; procedure, shortened: as §1
# Protein cereblon/Signal transducer and activator of transcription 6 (Homo sapiens), sequence (P42226 2-847 limits assumed): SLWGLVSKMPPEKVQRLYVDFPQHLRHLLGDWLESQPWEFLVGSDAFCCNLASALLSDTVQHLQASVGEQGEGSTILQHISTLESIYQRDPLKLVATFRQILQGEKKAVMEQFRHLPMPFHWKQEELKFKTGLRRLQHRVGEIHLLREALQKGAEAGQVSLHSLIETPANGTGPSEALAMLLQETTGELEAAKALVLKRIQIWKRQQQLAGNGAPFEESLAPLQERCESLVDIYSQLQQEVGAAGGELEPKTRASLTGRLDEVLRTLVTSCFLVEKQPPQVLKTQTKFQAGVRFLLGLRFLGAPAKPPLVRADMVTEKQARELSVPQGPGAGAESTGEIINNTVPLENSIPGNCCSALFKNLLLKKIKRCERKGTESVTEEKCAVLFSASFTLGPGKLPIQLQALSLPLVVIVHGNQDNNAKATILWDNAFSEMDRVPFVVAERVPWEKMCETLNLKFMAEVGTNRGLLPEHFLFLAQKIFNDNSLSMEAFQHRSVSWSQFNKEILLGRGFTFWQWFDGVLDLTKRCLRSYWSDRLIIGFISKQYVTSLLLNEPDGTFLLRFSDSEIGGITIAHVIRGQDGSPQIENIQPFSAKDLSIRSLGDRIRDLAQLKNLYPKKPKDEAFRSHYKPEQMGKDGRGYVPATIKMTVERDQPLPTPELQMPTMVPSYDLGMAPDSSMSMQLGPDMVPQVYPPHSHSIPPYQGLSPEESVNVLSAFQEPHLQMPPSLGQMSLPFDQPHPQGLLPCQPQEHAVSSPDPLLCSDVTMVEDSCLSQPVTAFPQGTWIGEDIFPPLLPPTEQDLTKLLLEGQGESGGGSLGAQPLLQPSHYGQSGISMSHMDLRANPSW
# Protein cereblon/Signal transducer and activator of transcription 6 (Homo sapiens), sequence (Q96SW2 whole entry partner): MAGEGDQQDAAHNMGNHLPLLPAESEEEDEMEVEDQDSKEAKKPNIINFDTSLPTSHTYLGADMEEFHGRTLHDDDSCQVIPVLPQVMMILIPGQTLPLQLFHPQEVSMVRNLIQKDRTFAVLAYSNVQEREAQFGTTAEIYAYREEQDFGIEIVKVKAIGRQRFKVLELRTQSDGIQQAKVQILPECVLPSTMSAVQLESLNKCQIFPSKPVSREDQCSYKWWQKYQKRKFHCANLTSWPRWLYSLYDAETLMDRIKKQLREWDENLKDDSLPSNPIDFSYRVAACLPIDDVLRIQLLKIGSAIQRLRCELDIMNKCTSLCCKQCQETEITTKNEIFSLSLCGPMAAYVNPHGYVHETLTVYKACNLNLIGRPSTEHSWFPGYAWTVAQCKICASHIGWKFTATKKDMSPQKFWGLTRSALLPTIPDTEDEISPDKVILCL
# Protein cereblon/Signal transducer and activator of transcription 2 (Homo sapiens), sequence (P52630 whole entry, looked up): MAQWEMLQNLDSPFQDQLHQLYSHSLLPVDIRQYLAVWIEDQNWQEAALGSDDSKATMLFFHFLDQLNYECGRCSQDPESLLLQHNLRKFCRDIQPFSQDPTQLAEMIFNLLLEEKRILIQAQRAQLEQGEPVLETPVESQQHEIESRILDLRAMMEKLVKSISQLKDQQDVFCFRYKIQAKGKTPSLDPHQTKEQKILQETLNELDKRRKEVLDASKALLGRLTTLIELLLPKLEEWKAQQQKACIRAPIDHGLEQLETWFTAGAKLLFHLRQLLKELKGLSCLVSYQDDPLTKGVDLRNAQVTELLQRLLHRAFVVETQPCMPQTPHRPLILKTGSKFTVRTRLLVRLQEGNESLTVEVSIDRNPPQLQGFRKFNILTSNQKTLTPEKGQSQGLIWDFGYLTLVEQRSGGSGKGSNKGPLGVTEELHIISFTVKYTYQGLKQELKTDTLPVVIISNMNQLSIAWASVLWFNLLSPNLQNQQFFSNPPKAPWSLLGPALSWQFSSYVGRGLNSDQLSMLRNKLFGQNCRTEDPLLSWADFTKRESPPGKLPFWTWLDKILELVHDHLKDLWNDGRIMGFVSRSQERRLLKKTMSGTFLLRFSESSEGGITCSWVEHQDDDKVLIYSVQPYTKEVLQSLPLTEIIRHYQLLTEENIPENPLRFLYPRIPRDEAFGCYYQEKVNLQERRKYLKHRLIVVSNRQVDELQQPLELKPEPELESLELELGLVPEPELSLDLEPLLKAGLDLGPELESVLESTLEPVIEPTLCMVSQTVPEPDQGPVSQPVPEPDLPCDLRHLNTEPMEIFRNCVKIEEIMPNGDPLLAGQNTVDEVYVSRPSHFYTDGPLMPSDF
# Protein cereblon/Signal transducer and activator of transcription 2 (Homo sapiens), sequence (Q96SW2 whole entry, looked up): as the sequence (Q96SW2 whole entry partner) above
# Protein cereblon/Signal transducer and activator of transcription 5A (Homo sapiens), sequence (P42229 whole entry, looked up): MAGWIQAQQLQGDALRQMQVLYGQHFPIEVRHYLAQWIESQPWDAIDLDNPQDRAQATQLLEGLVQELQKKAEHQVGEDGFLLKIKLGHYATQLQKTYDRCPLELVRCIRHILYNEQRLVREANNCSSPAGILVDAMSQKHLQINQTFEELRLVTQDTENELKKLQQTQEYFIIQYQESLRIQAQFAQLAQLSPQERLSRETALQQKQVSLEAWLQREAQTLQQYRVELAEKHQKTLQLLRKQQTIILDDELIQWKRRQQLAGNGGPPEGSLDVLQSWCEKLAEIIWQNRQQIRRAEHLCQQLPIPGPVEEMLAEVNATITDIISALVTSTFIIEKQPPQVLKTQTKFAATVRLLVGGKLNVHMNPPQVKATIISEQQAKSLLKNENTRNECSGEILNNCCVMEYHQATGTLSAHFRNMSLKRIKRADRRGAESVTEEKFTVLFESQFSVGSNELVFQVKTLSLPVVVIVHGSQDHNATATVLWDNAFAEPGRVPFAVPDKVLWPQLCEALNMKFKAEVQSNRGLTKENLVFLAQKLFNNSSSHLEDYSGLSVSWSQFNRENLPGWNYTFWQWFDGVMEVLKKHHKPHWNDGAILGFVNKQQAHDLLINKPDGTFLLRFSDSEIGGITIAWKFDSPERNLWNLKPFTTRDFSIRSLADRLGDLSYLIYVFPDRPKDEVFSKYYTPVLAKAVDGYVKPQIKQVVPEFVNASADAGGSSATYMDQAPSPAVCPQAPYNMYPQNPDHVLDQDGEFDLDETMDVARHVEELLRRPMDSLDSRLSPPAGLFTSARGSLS
# Protein cereblon/Signal transducer and activator of transcription 5A (Homo sapiens), sequence (Q96SW2 whole entry, looked up): as the sequence (Q96SW2 whole entry partner) above
smiles,measurement,setting,value
NC(=O)CC[C@H](NC(=O)[C@@H]1CC[C@@H]2CCN(C(=O)CCCCCC#Cc3cccc4c3CN(C3CCC(=O)NC3=O)C4=O)C[C@H](NC(=O)c3cc4cc(C(F)(F)P(=O)(O)O)ccc4[nH]3)C(=O)N21)C(=O)NC(c1ccccc1)c1ccccc1 (stereo partly specified),Activity,[1],inactive
same,Ratio,Homo sapiens [2],> 100
same,Ratio,Homo sapiens [3],> 100
same,Activity,[4],inactive
same,Kd,[5],1000 nM
same,Ratio,Homo sapiens [6],> 100
same,Kd,[7],1000 nM
same,Ratio,Homo sapiens [8],> 100
same,Activity,[9],inactive
same,Ratio,Homo sapiens [10],> 100
same,Activity,[11],inactive
